The source of these data is ChEMBL document CHEMBL4325901, “Novel multitarget-directed ligands targeting acetylcholinesterase and σ1 receptors as lead compounds for treatment of Alzheimer's disease: Synthesis, evaluation, and structural characterization of their complexes with acetylcholinesterase” (Eur J Med Chem, 2019).

Molecules are shown by their SMILES. Calls of active or inactive are those of the source. No cut-off for these calls is given here.

The target in assay [1] is T1, 5-hydroxytryptamine receptor 4 (Homo sapiens, UniProt Q13639). The assay can be described thus: Displacement of [3H]-GR113808 from recombinant human 5-HT4BR expressed in membranes after 60 mins. On the technique in general: Displacement assays read how much labelled ligand stays bound in the presence of the test substance.
T1 sequence (Q13639 whole entry): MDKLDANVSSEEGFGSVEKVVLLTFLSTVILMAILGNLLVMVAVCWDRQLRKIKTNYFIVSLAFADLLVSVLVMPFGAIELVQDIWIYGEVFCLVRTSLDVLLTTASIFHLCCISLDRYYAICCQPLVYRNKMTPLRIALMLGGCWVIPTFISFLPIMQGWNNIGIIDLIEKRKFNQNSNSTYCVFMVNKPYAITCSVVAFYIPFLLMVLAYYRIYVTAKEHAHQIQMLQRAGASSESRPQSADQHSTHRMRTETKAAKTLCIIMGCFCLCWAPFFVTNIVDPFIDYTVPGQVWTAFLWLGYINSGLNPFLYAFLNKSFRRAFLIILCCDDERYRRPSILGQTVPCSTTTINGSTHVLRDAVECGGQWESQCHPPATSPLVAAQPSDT
In assay [2] the target is T2, Acetylcholinesterase (Homo sapiens, UniProt P22303). The assay can be described thus: Inhibition of human erythrocytes AChE using acetylthiocholine iodide as substrate preincubated for 5 mins followed by substrate addition measured at 1 min time interval for 10 mins by Ellman's method. Background: Ellman's reagent forms a yellow product with free thiols.
T2 sequence (P22303 whole entry): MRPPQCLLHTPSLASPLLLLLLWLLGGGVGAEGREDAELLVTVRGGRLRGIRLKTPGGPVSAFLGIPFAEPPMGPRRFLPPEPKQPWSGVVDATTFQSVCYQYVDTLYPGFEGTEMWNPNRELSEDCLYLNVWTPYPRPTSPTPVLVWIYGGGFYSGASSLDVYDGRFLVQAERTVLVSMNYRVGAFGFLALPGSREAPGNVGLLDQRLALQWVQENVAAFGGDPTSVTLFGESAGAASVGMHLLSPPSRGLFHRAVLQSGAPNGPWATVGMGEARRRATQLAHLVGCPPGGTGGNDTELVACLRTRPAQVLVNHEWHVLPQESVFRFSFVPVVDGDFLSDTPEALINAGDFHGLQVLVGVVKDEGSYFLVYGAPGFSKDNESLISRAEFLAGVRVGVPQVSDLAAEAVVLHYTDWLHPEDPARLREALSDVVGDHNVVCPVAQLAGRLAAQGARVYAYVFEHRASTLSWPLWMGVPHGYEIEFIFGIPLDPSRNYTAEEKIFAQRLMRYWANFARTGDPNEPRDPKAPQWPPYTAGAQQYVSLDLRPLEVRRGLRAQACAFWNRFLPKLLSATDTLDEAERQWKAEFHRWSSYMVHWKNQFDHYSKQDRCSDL
For assay [3], the target named is T1, 5-hydroxytryptamine receptor 4. The assay can be described thus: Displacement of [3H]-GR113808 from recombinant human 5-HT4BR expressed in membranes at 1 uM after 60 mins relative to control. A digest of the protocol:
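Crude membranes from a stable recombinant cell line expressing 5-HT4B were incubated in duplicate at 25 °C for 60 min with compound at 10^-6 or 10^-8 M and 0.2 nM [3H]-GR113808 in 25 mM Tris, pH 7.4. They were filtered through polyethylenimine-presoaked GF/C filters and washed three times with ice-cold Tris. Nonspecific binding was defined with serotonin.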

The target in assay [4] is Sigma non-opioid intracellular receptor 1 (Homo sapiens, UniProt Q99720). Briefly: Displacement of [3H]-(+)-pentazocine from sigma-1 receptor in human Jurkat cell membranes after 2 hrs by liquid scintillation counting method.
Sequence of Sigma non-opioid intracellular receptor 1 (Q99720 whole entry): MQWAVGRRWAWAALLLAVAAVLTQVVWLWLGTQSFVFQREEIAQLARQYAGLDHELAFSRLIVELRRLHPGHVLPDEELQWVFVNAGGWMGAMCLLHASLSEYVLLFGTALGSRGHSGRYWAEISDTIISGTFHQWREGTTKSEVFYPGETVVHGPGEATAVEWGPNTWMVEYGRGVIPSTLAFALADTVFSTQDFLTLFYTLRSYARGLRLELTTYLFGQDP
Assay [5] deals with T1, 5-hydroxytryptamine receptor 4. Briefly: Agonist activity at 5-HT4R (unknown origin) expressed in CHO cells assessed as intracellular cAMP accumulation after 15 mins by radio-immunoassay. The class given is functional, cell-based. A digest of the protocol:
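Stably transfected CHO cells grown to confluence, serum-starved 4 h, then preincubated 15 min in serum-free medium with 5 mM theophylline, 10 mM pargyline and […] to block endogenous 5-HT1B receptors. 5-HT or test compound added for a further 15 min. Stopped with ice-cold ethanol, 30 min at room temperature, ethanol fraction dried, cAMP quantified by competitive radioimmunoassay.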
For orientation: cAMP levels reflect the balance of adenylyl cyclase and phosphodiesterase activity.

In assay [6] the test system is Mus musculus. Briefly: Cognition enhancing effect in Swiss mouse assessed as protection against dizocilpine-induced long term non-spatial memory impairment by measuring increase in step-through latency at 0.1 mg/kg, ip pretreated for 10 mins followed by dizocilpine treatment and measured after 20 mins by passive avoidance test relative to control. It is filed as functional. A digest of the protocol: (§1)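 Male Swiss mice, 6 weeks, 32 g, groups of 12e16. Compounds dissolved in 10% DMSO in saline, diluted in saline; vehicle 2% DMSO in saline. Given IP 10 min before dizocilpine 0.15 mg/kg IP, 20 min before Y-maze session (alternation % and arm entries) or passive-avoidance training (footshock 3 s on entering dark compartment; step-through latency).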

Assay [7] concerns Mus musculus. Briefly: Cognition enhancing effect in Swiss mouse assessed as protection against dizocilpine-induced spatial memory impairment by measuring spontaneous alternation performance at 0.1 to 1 mg/kg, ip pretreated for 10 mins followed by dizocilpine treatment and measured after 20 mins by Y-maze test. It is filed as functional, organism-based. A digest of the protocol:
as §1

In assay [8] the target is T2, Acetylcholinesterase. The assay can be described thus: Non-competitive inhibition of human erythrocytes AChE up to 1 uM using varying levels of acetylthiocholine iodide substrate preincubated for 5 mins followed by substrate addition measured at 1 min time interval for 10 mins by Lineweaver-Burk plot analysis.
The target of assay [9] is T1, 5-hydroxytryptamine receptor 4. Briefly: Antagonist activity at 5-HT4R (unknown origin) expressed in CHO cells assessed as reduction in intracellular cAMP accumulation after 15 mins by radio-immunoassay. It is filed as functional, cell-based.

For `CCCCN1CCC(CCC(=O)c2ccc3[nH]ccc3c2)CC1`, the inhibitory constant (Ki) (in general, the equilibrium dissociation constant of an inhibitor or competing ligand from its target) in assay [1] was 49.6 nM. For the same compound, the 50% inhibitory concentration (IC50) (in general, the concentration that inhibits the measured activity by half) in assay [2] stood at 716 nM. Further, the inhibition – broadly, the drop in the measured response relative to a control, in per cent – in assay [3] stood at 97%.
`COc1c(C(=O)CCC2CCN(Cc3ccccc3)CC2)cc(Cl)c2[nH]ccc12`: the values for the Ki in assay [4] and in assay [1] were 5.7 nM and 150 nM, respectively. Moreover, the IC50 in assay [2] came out at 20.4 nM. In addition, in assay [3], the inhibition is 96%.
For `O=C(CCC1CCN(CC2CCCCC2)CC1)c1ccc2[nH]ccc2c1`, the Ki in assay [1] amounted to 37.5 nM. For the same compound, the midpoint of inhibition in assay [2], the IC50, lay at 51 nM. Moreover, in assay [3], the inhibition was determined as 100%.
For `COc1cc(N)c(Cl)cc1C(=O)CCC1CCN(CC2CCCCC2)CC1`, in [4], the inhibition constant (Ki) was 51 nM. Moreover, the outcome in assay [5] was Active.
With `CCCCN1CCC(CCC(=O)c2cc(Cl)c(N)cc2OC)CC1`, the inhibition in assay [3] was found to be 100%.
As for `O=C(CCC1CCN(CC2CCCC2)CC1)c1ccc2[nH]ccc2c1`, in assay [1], the inhibition constant (Ki) stood at 25 nM. The IC50 in assay [2] came out at 94 nM. For the same compound, the inhibition in assay [3] is 100%.
On to `COc1c(C(=O)CCC2CCN(Cc3ccccc3)CC2)cc(Cl)c2[nH]c([Si](C)(C)C)cc12`, for which the IC50 in assay [2] was 275 nM. Besides, the inhibition in assay [3] came to 62%.
Turning to `O=C(CCC1CCN(CC2CCCCC2)CC1)c1cc(Cl)c2[nH]ccc2c1`, the Ki in assay [4] stood at 5.1 nM; in assay [1] it was 37.5 nM. Besides, in assay [6], the Activity is listed as 40%. Besides, the result in [7] was inactive. Also, the IC50 in assay [2] was found to be 28.8 nM. Moreover, in [3], the inhibition amounted to 100%.
As to `O=C(CCC1CCN(CC2CCCCC2)CC1)c1ccc2c(ccn2Cc2ccccc2)c1`, half-maximal inhibition in assay [2] (IC50) was put at 133 nM. Further, the inhibition in [3] is 42%.
Regarding `COc1c(C(=O)CCC2CCN(CC3CCCCC3)CC2)cc(Cl)c2[nH]ccc12`, the inhibition entry in assay [8] and in assay [9] was “Active” each time. For the same compound, the inhibition constant Ki in [4] was determined as 5.1 nM; in [1], 40.9 nM. In addition, the half-maximal inhibitory concentration (IC50) in assay [2] was 91.4 nM. In addition, the inhibition in [3] stood at 100%.
In the case of `COc1c(C(=O)CCC2CCN(CC3CCCCC3)CC2)cc(Cl)c2c1ccn2S(=O)(=O)c1ccccc1`, half-maximal inhibition in assay [2] (IC50) was put at 559 nM. Besides, the inhibition in [3] was determined as 62%.
As to `COc1c(C(=O)CCC2CCN(CC3CCCCC3)CC2)ccc2[nH]ccc12`, in [1], the Ki worked out at 51 nM. This compound showed an IC50 in assay [2] of 40 nM. Further, the inhibition in assay [3] was determined as 100%.
In [2], `COc1c(C(=O)CCC2CCN(CC3CCCCC3)CC2)cc(Cl)c2c1ccn2Cc1ccccc1` showed a 50% inhibitory concentration (IC50) of 261 nM.
`COc1cc2c(cc1OC)C(=O)C(CC1CCN(Cc3ccccc3)CC1)C2` (centres undefined): the inhibition in assay [3] was 10%.
With `COc1c(C(=O)CCC2CCN(CC3CCCCC3)CC2)cc(Cl)c2c1ccn2C`, inhibition in assay [2] was half-maximal at 84.4 nM (IC50).
On to `O=C(CCC1CCN(Cc2ccccc2)CC1)c1ccc2[nH]ccc2c1`, for which the Ki in assay [4] is 3.3 nM; in assay [1], 169 nM. The compound further gave an IC50 in [2] of 13.3 nM. The inhibition in [3] stood at 90%.
